# Assay results from different studies.
# Protocols differ between the studies behind these lines. pKi: −log10 of the molar value.
# SIGMAR1: Sigma non-opioid intracellular receptor 1 (SIGMAR1, Cavia porcellus, UniProt Q60492)
# Prostate-specific antigen: Prostate-specific antigen (Homo sapiens, UniProt P07288)
# ADRA1D: Alpha-1D adrenergic receptor (ADRA1D, Homo sapiens, UniProt P25100)
# TMEM97: Sigma intracellular receptor 2 (TMEM97, Homo sapiens, UniProt Q5BJF2)
# ADRA2B: Alpha-2B adrenergic receptor (ADRA2B, Homo sapiens, UniProt P18089)
# CASP7: Caspase-7 (CASP7, Homo sapiens, UniProt P55210)
SMILES,target,read-out,mode,technique,pH,notes,pKi
C[C@@H]1O[C@H](CNS(=O)(=O)c2ccc(CCN=[N+]=[N-])s2)[C@@H](O)[C@H](O)[C@@H]1O,"Fucose-binding lectin PA-IIL (lecB, Pseudomonas aeruginosa, UniProt Q9HYN5)",ligand displacement,,FP,,,5.82
O=C(NCCN1CCCCC1)c1cc(Br)ccc1OCCCF,SIGMAR1,ligand displacement,,radioligand,,cell membranes,7.28
CCCC[C@H](NC(=O)[C@H](CCC(N)=O)NC(=O)[C@H](CO)NC(=O)[C@H](Cc1ccccc1)NC(=O)CCCCCNC(=O)c1ccc(I)cc1)C(=O)N[C@@H](CCCBr)B(O)O,Prostate-specific antigen,enzyme activity,inhibitor,fluorescence,pH 7.8,,7.19
COc1ccc2c(c1)C(=O)N(CCN1CCN(c3ccccc3OC)CC1)C2,ADRA1D,ligand displacement,,radioligand,,,7.91
OCCCN1CC[C@@H]2C[C@H]1c1cc(-c3ccc(C(F)(F)F)cc3)ccc12,TMEM97,ligand displacement,,radioligand,,,7.77
CCCC[C@H](NC(=O)[C@H](CCC(N)=O)NC(=O)[C@H](CO)NC(=O)[C@H](C)NC(=O)CCCCCN)C(=O)N[C@@H](Cc1ccccc1)B(O)O,Prostate-specific antigen,enzyme activity,inhibitor,fluorescence,pH 7.8,,6.51
COc1ccc(CO[C@H]2CCCN(Cc3cccc(C)c3)C2)cc1F,TMEM97,ligand displacement,,radioligand,,cell membranes,7.40
CCCC[C@H](NC(=O)[C@H](CCC(N)=O)NC(=O)[C@H](CO)NC(=O)[C@H](C)NC(=O)CCCCCN)C(=O)N[C@@H](CCCBr)B(O)O,Prostate-specific antigen,enzyme activity,inhibitor,fluorescence,pH 7.8,,7.28
CCCn1nc(C(=O)N2CCCCC2)c2c1CCC(N1CCC(c3ccncc3)CC1)C2 (stereo not drawn),TMEM97,ligand displacement,,radioligand,,,7.80
CN(Cc1ccc(NC(=O)C2=Cc3cc(-c4ccc(OCCCCCF)cc4)ccc3CCC2)cc1)C1CCOCC1,SIGMAR1,ligand displacement,,radioligand,,,6.49
C#CCN(CCCN1CCN(C2CCCCC2)CC1)c1ccc(C(=O)c2ccccc2)cc1,TMEM97,ligand displacement,,radioligand,,cell membranes,7.11
CCCn1nc(C(=O)N2CCCCC2)c2c1CCC(Nc1ccc(N3CCCCC3)cc1)C2 (stereo not drawn),TMEM97,ligand displacement,,radioligand,,,6.10
CCCCN1CCC(COC(=O)c2ccc(N)c(OCF)c2)CC1,ADRA2B,cell-free assay,,radioligand,,,< 5.00
COc1cc2c(cc1OC)CN(CCCNC(=O)c1ccc(C(=O)c3ccc([N+](=O)[O-])cc3)cc1)CC2,TMEM97,ligand displacement,,radioligand,,cell membranes,5.92
Cc1cc(Oc2nccc3c2ccn3C)ccc1-c1c(C)c(=O)[nH]c(=O)n1C,"Muscarinic acetylcholine receptor M3 (CHRM3, Homo sapiens, UniProt P20309)",ligand displacement,,radioligand,,,5.38
O=C(NCCN1CCCCC1)c1ccc(OCCF)c(Br)c1,SIGMAR1,ligand displacement,,radioligand,,cell membranes,7.44
CCCC[C@H](NC(=O)[C@H](CCC(N)=O)NC(=O)[C@H](CO)NC(=O)C[C@@H](Cc1ccc2ccccc2c1)NC(=O)CCCCCN)C(=O)N[C@@H](Cc1ccccc1)B(O)O,Prostate-specific antigen,enzyme activity,inhibitor,fluorescence,pH 7.8,,6.64
O=c1cc(-c2ccc(O)c(O)c2)oc2cc(O)cc(O)c12,CASP7,enzyme activity,inhibitor,fluorescence,,,3.89
CNc1nc(C#Cc2ccc(Cl)s2)nc2c1ncn2[C@H]1[C@H](O)[C@H](O)[C@]2(C(=O)OC)C[C@H]12,SIGMAR1,ligand displacement,,radioligand,,,5.06
CN(Cc1ccc(NC(=O)C2=Cc3cc(-c4ccc(OCCCF)cc4)ccc3CCC2)cc1)C1CCOCC1,SIGMAR1,ligand displacement,,radioligand,,,6.00
CCCC[C@H](NC(=O)[C@H](CCC(N)=O)NC(=O)[C@H](CO)NC(=O)[C@H](Cc1ccccc1)NC(=O)CCCCCN)C(=O)N[C@@H](CCCBr)B1O[C@@H]2C[C@@H]3C[C@@H](C3(C)C)[C@]2(C)O1,Prostate-specific antigen,enzyme activity,inhibitor,fluorescence,pH 7.8,,7.13
CNC(=O)[C@@]12C[C@@H]1[C@@H](n1cnc3c(NC)nc(C#Cc4ccccc4)nc31)[C@H](O)[C@@H]2O,SIGMAR1,ligand displacement,,radioligand,,,5.15
CC(C)(C)Oc1cc(CCC(C)(C)N2Cc3ccc(S(C)(=O)=O)cc3C2)ccc1O,TMEM97,ligand displacement,,radioligand,,cell membranes,8.07
O=C1c2ccccc2CCN1CCCCN1CCN(c2cccc(Cl)c2Cl)CC1,ADRA1D,ligand displacement,,radioligand,,,7.11
O=c1c(O)c(-c2cc(O)c(O)c(O)c2)oc2cc(O)cc(O)c12,CASP7,enzyme activity,inhibitor,fluorescence,,,4.18
O=C(c1ccc(CNCCCN2CCN(C3CCCCC3)CC2)cc1)c1ccc([N+](=O)[O-])cc1,TMEM97,ligand displacement,,radioligand,,cell membranes,7.48
CCCC[C@H](NC(=O)[C@H](CCC(N)=O)NC(=O)[C@H](CO)NC(=O)[C@H](Cc1ccccc1)NC(=O)CCCCCN)C(=O)N[C@@H](Cc1ccccc1)B(O)O,Prostate-specific antigen,enzyme activity,inhibitor,fluorescence,pH 7.8,,7.21
C#CCNCCCN1CCN(CCCNC(=O)c2ccc(C(=O)c3ccc([N+](=O)[O-])cc3)cc2)CC1,TMEM97,ligand displacement,,radioligand,,cell membranes,7.22
CCCC[C@H](NC(=O)[C@H](CCC(N)=O)NC(=O)[C@H](CO)NC(=O)CCCCCN)C(=O)N[C@@H](CCCBr)B(O)O,Prostate-specific antigen,enzyme activity,inhibitor,fluorescence,pH 7.8,,6.52
Nc1ccnc2ccccc12,ADRA2B,ligand displacement,,radioligand,,cell membranes,4.27
